These results are taken from ChEMBL document CHEMBL2010694, “Indolyl and dihydroindolyl N-glycinamides as potent and in vivo active NPY5 antagonists” (Bioorg Med Chem Lett, 2012).

One data set deals with T1, Neuropeptide Y receptor type 5 (Homo sapiens, UniProt Q15761).
T1 sequence (Q15761 whole entry): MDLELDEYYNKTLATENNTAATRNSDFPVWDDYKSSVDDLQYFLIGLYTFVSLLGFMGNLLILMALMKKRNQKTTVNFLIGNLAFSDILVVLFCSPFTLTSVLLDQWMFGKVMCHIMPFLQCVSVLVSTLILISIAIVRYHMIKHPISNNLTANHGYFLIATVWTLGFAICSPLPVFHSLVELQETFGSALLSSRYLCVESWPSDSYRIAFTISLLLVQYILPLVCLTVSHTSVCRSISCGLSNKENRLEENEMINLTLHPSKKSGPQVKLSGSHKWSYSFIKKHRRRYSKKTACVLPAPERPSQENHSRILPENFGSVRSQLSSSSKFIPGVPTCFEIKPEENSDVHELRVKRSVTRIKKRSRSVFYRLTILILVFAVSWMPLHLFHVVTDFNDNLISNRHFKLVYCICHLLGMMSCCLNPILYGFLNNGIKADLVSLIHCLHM
Kind of data set: Displacement of [125I]peptide YY from human NPY5 receptor.
Conditions: not given
Turning to `Cc1cc2ccccc2n1CC(=O)N[C@H]1CC[C@H](CNS(=O)(=O)C(C)C)CC1`, the Ki was 8.9 nM.

`CC(C)S(=O)(=O)NC[C@H]1CC[C@H](NC(=O)Cc2c[nH]c3ccccc23)CC1` registered a Ki of 12 nM.

In the case of `CC(C)S(=O)(=O)NC[C@H]1CC[C@H](NC(=O)Cn2ccc3c(Cl)cccc32)CC1`, the Ki worked out at 1.7 nM.

Regarding `CC(C)S(=O)(=O)NC[C@H]1CC[C@H](NC(=O)Cn2c(=O)oc3ccccc32)CC1`, the Ki was determined as 10 nM.

`Cc1ccc2c(c1)CCN2CC(=O)N[C@H]1CC[C@H](CNS(=O)(=O)C(C)C)CC1` returned an inhibitory constant (Ki) of 3.5 nM.

Turning to `CC(C)S(=O)(=O)NC[C@H]1CC[C@H](NC(=O)Cn2ccc3cc(F)ccc32)CC1`, the Ki was 2.2 nM.

Compound `CC(C)S(=O)(=O)NC[C@H]1CC[C@H](NC(=O)CCN2CCc3ccccc32)CC1` registered a Ki of 1.8 nM.

Turning to `CC(C)S(=O)(=O)NC[C@H]1CC[C@H](NC(=O)Cn2ccc3cc(C#N)ccc32)CC1`, the Ki was determined as 5.6 nM.

In turn, `CC(C)S(=O)(=O)NC[C@H]1CC[C@H](NC(=O)Cn2ccc3cc(F)c(F)cc32)CC1` returned a Ki of 0.9 nM.

As for `CC(C)S(=O)(=O)NC[C@H]1CC[C@H](NC(=O)CN2CCc3cc(F)ccc32)CC1`, the affinity corresponds to a Ki of 4 nM.

The compound `CC(C)S(=O)(=O)NC[C@H]1CC[C@H](NC(=O)Cn2ccc3cccc(Cl)c32)CC1` showed a Ki of 0.9 nM.

The compound `CC(C)S(=O)(=O)NC[C@H]1CC[C@H](NC(=O)Cn2ccc3ccc(F)cc32)CC1` yielded a Ki of 1.2 nM.

The next data set has as its system Liver microsomes. Kind of data set: Intrinsic clearance in human liver microsomes at 1 uM by LC/MS analysis.
Conditions: not given
The data set is classed as ADME, Microsome. In a few lines:
(§1)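 Compound incubated with human or rat liver microsomes; reaction quenched with acetonitrile, centrifuged, and remaining drug in supernatant measured by LC/MS to estimate T1/2, from which intrinsic clearance was derived.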
With `CC(C)S(=O)(=O)NC[C@H]1CC[C@H](NC(=O)CN2CCOc3cc(Cl)ccc32)CC1`, the CLH was determined as 2.9 L/min.

`Cc1cc2ccccc2n1CC(=O)N[C@H]1CC[C@H](CNS(=O)(=O)C(C)C)CC1` displayed a CLH of 1.1 L/min.

In turn, `CC(C)S(=O)(=O)NC[C@H]1CC[C@H](NC(=O)Cc2c[nH]c3ccccc23)CC1` returned a CLH of 0.5 L/min.

In the case of `CC(C)S(=O)(=O)NC[C@H]1CC[C@H](NC(=O)CN2C(=O)CCc3cc(Cl)ccc32)CC1`, the CLH was 0.8 L/min.

Take `CC(C)S(=O)(=O)NC[C@H]1CC[C@H](NC(=O)CN2C(=O)COc3cc(Cl)ccc32)CC1`: the CLH came out at 0.5 L/min.

Take `CC(C)S(=O)(=O)NC[C@H]1CC[C@H](NC(=O)CN2CCCc3cc(Cl)ccc32)CC1`: the CLH was 2.8 L/min.

Consider `CC(C)S(=O)(=O)NC[C@H]1CC[C@H](NC(=O)Cn2c(=O)oc3ccccc32)CC1`, for which the CLH is reported as 0.5 L/min.

In turn, `Cc1ccc2c(c1)CCN2CC(=O)N[C@H]1CC[C@H](CNS(=O)(=O)C(C)C)CC1` had a CLH of 3.1 L/min.

`CC(C)S(=O)(=O)NC[C@H]1CC[C@H](NC(=O)Cn2ccc3cc(F)ccc32)CC1` showed a CLH of 0.6 L/min.

Regarding `CC(C)S(=O)(=O)NC[C@H]1CC[C@H](NC(=O)CCN2CCc3ccccc32)CC1`, the CLH is 5.8 L/min.

For `CC(C)S(=O)(=O)NC[C@H]1CC[C@H](NC(=O)Cn2ccc3cc(C#N)ccc32)CC1`, the CLH is reported as 0.4 L/min.

Take `CC(C)S(=O)(=O)NC[C@H]1CC[C@H](NC(=O)Cn2ccc3cc(F)c(F)cc32)CC1`: the CLH amounted to 2.5 L/min.

`CC(C)S(=O)(=O)NC[C@H]1CC[C@H](NC(=O)CN2CCc3cc(F)ccc32)CC1` displayed a CLH of 1.4 L/min.

Another data set concerns Liver microsomes. Kind of data set: Intrinsic clearance in rat liver microsomes at 1 uM by LC/MS analysis.
Conditions: not given
Format: ADME, Microsome. In outline: as §1
Consider `CC(C)S(=O)(=O)NC[C@H]1CC[C@H](NC(=O)CN2CCOc3cc(Cl)ccc32)CC1`, for which the CLH came to 35 mL/min.

The compound `Cc1cc2ccccc2n1CC(=O)N[C@H]1CC[C@H](CNS(=O)(=O)C(C)C)CC1` registered a CLH of 49 mL/min.

`CC(C)S(=O)(=O)NC[C@H]1CC[C@H](NC(=O)Cc2c[nH]c3ccccc23)CC1` gave a CLH of 3.4 mL/min.

In turn, `CC(C)S(=O)(=O)NC[C@H]1CC[C@H](NC(=O)CN2C(=O)CCc3cc(Cl)ccc32)CC1` had a CLH of 40 mL/min.

In turn, `CC(C)S(=O)(=O)NC[C@H]1CC[C@H](NC(=O)CN2C(=O)COc3cc(Cl)ccc32)CC1` registered a CLH of 15 mL/min.

With `CC(C)S(=O)(=O)NC[C@H]1CC[C@H](NC(=O)CN2CCCc3cc(Cl)ccc32)CC1`, the CLH worked out at 36 mL/min.

The compound `CC(C)S(=O)(=O)NC[C@H]1CC[C@H](NC(=O)Cn2c(=O)oc3ccccc32)CC1` yielded a CLH of 1.9 mL/min.

As to `Cc1ccc2c(c1)CCN2CC(=O)N[C@H]1CC[C@H](CNS(=O)(=O)C(C)C)CC1`, the CLH turned out to be 54 mL/min.

In the case of `CC(C)S(=O)(=O)NC[C@H]1CC[C@H](NC(=O)Cn2ccc3cc(F)ccc32)CC1`, the CLH stood at 11 mL/min.

`CC(C)S(=O)(=O)NC[C@H]1CC[C@H](NC(=O)CCN2CCc3ccccc32)CC1` gave a CLH of 7.1 mL/min.

For `CC(C)S(=O)(=O)NC[C@H]1CC[C@H](NC(=O)Cn2ccc3cc(C#N)ccc32)CC1`, the CLH came to 8.7 mL/min.

For `CC(C)S(=O)(=O)NC[C@H]1CC[C@H](NC(=O)Cn2ccc3cc(F)c(F)cc32)CC1`, the CLH was determined as 28 mL/min.

On to `CC(C)S(=O)(=O)NC[C@H]1CC[C@H](NC(=O)CN2CCc3cc(F)ccc32)CC1`, for which the CLH is 21 mL/min.

A further data set has as its system Brain. Briefly: Drug uptake in Sprague-Dawley rat brain at 10 mg/kg, po by LC-MS/MS analysis. Format: ADME, organism-based. More on the design: dose 10 mg/kg, route oral. The following applies: in vivo, read-out: Drug uptake. In a few lines:
(§2)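 Male Sprague-Dawley rats (300–350 g), femoral artery cannulated; single 10 mg/kg oral dose in an appropriate vehicle, N = 3. Blood taken predose, 1, 2 and 4 h; brains then collected and stored at -80 °C. Equal portions of plasma or homogenized brain from the three rats pooled per time point, protein precipitated, quantified by LC/MS/MS.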
On to `Cc1cc2ccccc2n1CC(=O)N[C@H]1CC[C@H](CNS(=O)(=O)C(C)C)CC1`, for which the concentration was determined as 49 nM.

For the compound `CC(C)S(=O)(=O)NC[C@H]1CC[C@H](NC(=O)Cc2c[nH]c3ccccc23)CC1`, the concentration was 54 nM.

For the compound `CC(C)S(=O)(=O)NC[C@H]1CC[C@H](NC(=O)CN2C(=O)CCc3cc(Cl)ccc32)CC1`, the concentration came to 17 nM.

As for `CC(C)S(=O)(=O)NC[C@H]1CC[C@H](NC(=O)CN2CCCc3cc(Cl)ccc32)CC1`, the concentration was determined as 88 nM.

In the case of `CC(C)S(=O)(=O)NC[C@H]1CC[C@H](NC(=O)Cn2c(=O)oc3ccccc32)CC1`, the concentration came to 19 nM.

`Cc1ccc2c(c1)CCN2CC(=O)N[C@H]1CC[C@H](CNS(=O)(=O)C(C)C)CC1`: the concentration was found to be 477 nM.

With `CC(C)S(=O)(=O)NC[C@H]1CC[C@H](NC(=O)Cn2ccc3cc(F)ccc32)CC1`, the concentration stood at 100 nM.

On to `CC(C)S(=O)(=O)NC[C@H]1CC[C@H](NC(=O)CCN2CCc3ccccc32)CC1`, for which the concentration was 7 nM.

As to `CC(C)S(=O)(=O)NC[C@H]1CC[C@H](NC(=O)Cn2ccc3cc(C#N)ccc32)CC1`, the concentration was found to be 43 nM.

For the compound `CC(C)S(=O)(=O)NC[C@H]1CC[C@H](NC(=O)Cn2ccc3cc(F)c(F)cc32)CC1`, the concentration amounted to 328 nM.

Consider `CC(C)S(=O)(=O)NC[C@H]1CC[C@H](NC(=O)CN2CCc3cc(F)ccc32)CC1`, for which the concentration is 117 nM.

A further data set relates to Plasma. Kind of data set: Plasma concentration in Sprague-Dawley rat at 10 mg/kg, po by LC-MS/MS analysis. Format: ADME, organism-based. On the set-up: dose 10 mg/kg, route oral. Particulars: in vivo. In a few lines:
as §2
`CC(C)S(=O)(=O)NC[C@H]1CC[C@H](NC(=O)CN2CCOc3cc(Cl)ccc32)CC1` had a concentration of 428 nM.

In turn, `Cc1cc2ccccc2n1CC(=O)N[C@H]1CC[C@H](CNS(=O)(=O)C(C)C)CC1` showed a concentration of 242 nM.

The compound `CC(C)S(=O)(=O)NC[C@H]1CC[C@H](NC(=O)Cc2c[nH]c3ccccc23)CC1` returned a concentration of 2560 nM.

On to `CC(C)S(=O)(=O)NC[C@H]1CC[C@H](NC(=O)CN2C(=O)CCc3cc(Cl)ccc32)CC1`, for which the concentration stood at 877 nM.

`CC(C)S(=O)(=O)NC[C@H]1CC[C@H](NC(=O)CN2C(=O)COc3cc(Cl)ccc32)CC1` gave a concentration of 480 nM.

Consider `CC(C)S(=O)(=O)NC[C@H]1CC[C@H](NC(=O)CN2CCCc3cc(Cl)ccc32)CC1`, for which the concentration was determined as 498 nM.

`CC(C)S(=O)(=O)NC[C@H]1CC[C@H](NC(=O)Cn2c(=O)oc3ccccc32)CC1` yielded a concentration of 1640 nM.

`Cc1ccc2c(c1)CCN2CC(=O)N[C@H]1CC[C@H](CNS(=O)(=O)C(C)C)CC1` displayed a concentration of 6140 nM.

As for `CC(C)S(=O)(=O)NC[C@H]1CC[C@H](NC(=O)Cn2ccc3cc(F)ccc32)CC1`, the concentration was 1300 nM.

The compound `CC(C)S(=O)(=O)NC[C@H]1CC[C@H](NC(=O)CCN2CCc3ccccc32)CC1` had a concentration of 24 nM.

`CC(C)S(=O)(=O)NC[C@H]1CC[C@H](NC(=O)Cn2ccc3cc(C#N)ccc32)CC1` registered a concentration of 769 nM.

`CC(C)S(=O)(=O)NC[C@H]1CC[C@H](NC(=O)Cn2ccc3cc(F)c(F)cc32)CC1` gave a concentration of 2080 nM.

The compound `CC(C)S(=O)(=O)NC[C@H]1CC[C@H](NC(=O)CN2CCc3cc(F)ccc32)CC1` returned a concentration of 2680 nM.
